# Laboratory results published in ChEMBL document CHEMBL1121655, “Methylangelicins: new potential agents for the photochemotherapy of psoriasis. Structure-activity study on the dark and photochemical interactions with DNA” (J Med Chem, 1981).
# Key:
# [1] = tested on: Ehrlich; assay: Compound was evaluated for the inhibition of DNA synthesis in Ehrlich Ascites tumor cells by irradiation (365 nm) at 1.9 x 10 e-5M; format: functional
# Procedure, shortened: (§1)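 Ehrlich ascites cells, 2×10^7 cells/mL in Hank's solution, on ice with 1.9×10^-5 M compound, irradiated by HPW 125 lamp at 20 cm (2.02×10^16 quanta/s). Then 2×10^6 cells pulsed 15 min at 37 °C with 1 μCi [3H]thymidine (DNA) or [3H]uridine (RNA). TCA-insoluble counts as % of untreated. Each dose at least in duplicate. D50 = UV dose giving 50% inhibition.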
# [2] = tested on: Ehrlich; assay: Compound was evaluated for the inhibition of RNA synthesis in Ehrlich Ascites tumor cells by irradiation (365 nm) at 1.9 x 10 e-5M; format: functional; procedure, shortened: as §1
# [3] = tested on: Nucleic Acid; assay: (§2) Compound was evaluated for association constant in the calf thymus DNA; format: nucleic-acid assay; settings: Bos taurus
# Procedure, shortened: (§3)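 Equilibrium dialysis at 25 ± 0.05 °C in the dark, 12 h with shaking, across a cellophane membrane. Tritiated angelicin at slightly below its water solubility in 0.02 M NaCl with 1 mM EDTA, against DNA at 3×10^-3 to 3×10^-4 M. Both phases counted by scintillation to give r and c. K and n fitted iteratively to the McGhee–von Hippel equation.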
# [4] = tested on: Nucleic Acid; assay: Compound was evaluated for rate constant in the calf thymus DNA; format: functional; settings: Bos taurus
# Procedure, shortened: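 DNA at 2.3×10^-3 M in 2×10^-3 M NaCl and 1×10^-3 M EDTA with 3×10^-5 M labeled furocoumarin. Irradiated at 365 nm, 1.07×10^16 quanta s^-1 mL^-1, for increasing times in a thermostatted bath. Complexed fraction at time 0 taken from dialysis at 2 mM NaCl with ligand:nucleotide 1:76.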
# [5] = Water solubility (solubility in mol/L); format: ADME; settings: read-out: S
# [6] = tested on: Nucleic Acid; assay: as §2; format: functional; settings: Bos taurus; procedure, shortened: as §3
K [3],solubility [5] [µg/mL],Structure (SMILES),D50 [1] [quanta],D50 [2] [quanta],Rate constant [4] [min⁻¹],K [6]
1450,,Cc1cc2c(ccc3c(C)cc(=O)oc32)o1,1.09e+19,1.35e+19,,
,4,Cc1cc(=O)oc2c1ccc1occc12,2.4e+19,1.81e+19,0.016,1400
,12,Cc1cc2c(ccc3ccc(=O)oc32)o1,1.66e+19,1.74e+19,0.021,1200
,4.5,Cc1cc2occc2c2oc(=O)ccc12,9.1e+18,8.3e+18,0.034,1560
,3,Cc1cc2c(cc(C)c3ccc(=O)oc32)o1,1.38e+19,6.6e+18,0.027,1750
,,O=c1ccc2cc3ccoc3cc2o1 [PSORALEN],9.1e+18,1.4e+19,,

Structure (SMILES),K [3],solubility [5] [µg/mL],D50 [1] [quanta],D50 [2] [quanta],Rate constant [4] [min⁻¹],K [6]
O=c1ccc2ccc3occc3c2o1 [ANGELICIN],,20,2.5e+19,2.33e+19,0.011,560
